ERp5 block: blocks human ERp5 reductase activity on insulin; AID 651711; hit rate 0.05% among 350,000; inhibition, % at 9.99 µM; Q15084; ERp5 insulin aggregation, absorbance 650 nm, 90 min;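 active = mean replicate inhibition above about 25%, with every replicate also reaching it, limit read from the data, passing the limit was not always enough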
AF4-AF9 inh: inhibitors of human MLL-AF4/AF9 interaction | AlphaScreen, biotin-AF4 peptide binding to FLAG-AF9 | inhibition, % at 10 µM | hit rate 0.47% among 350,000 | AID 651704;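 active = every replicate reaching a set inhibition limit, whatever the replicate mean, cut at about 25% in these data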;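 also: 0% = plate neutral control median and 100% = total signal loss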
PDI inh: PDI (human) enzyme inhibition; inhibition, % at 10 µM; PDI insulin aggregation turbidity, A650, 90 min; hit rate 0.052% among 350,000;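 active = mean inhibition across replicates of 30% or more, whatever share of single replicates reach that level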
FN deposition inh: fibronectin deposition inhibition. AH1F fibroblasts, Alexa488-fibronectin deposition fluorescence, overnight. inhibition, % at 12.6 µM. hit rate 0.086% among 350,000. AID 743247;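 active = mean inhibition across replicates of 30% or more, regardless of how many single replicates reach that level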;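 also: positive control wells lacked labelled fibronectin entirely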
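Assay system: AH1F fibroblast monolayer, labelled fibronectin deposition. Amount: 10000 cells per well. Also added: labelled fibronectin 24 nM. Compound: single-point pinned compound. Incubation: cell attachment 1 h, compound and FN exposure overnight. Detection: fluorescence after three HBSS washes, excitation 485 nm, emission 525 nm. Read-out: inhibition of fibronectin deposition signal.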
ARNT TACC3 PPI: disruptors of human ARNT/TACC3 interaction. AlphaScreen His-ARNT PAS-B/GST-TACC3 binding, luminescence; TACC3 fragment carries E629A point mutation. hit rate 0.66% among 390,000. Q9Y6A5. AID 623870. inhibition, % at 9.99 µM;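 active = mean inhibition of replicates at least 50% and at least half of replicates each reaching 50%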;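 also: 0% = complete ARNT plus TACC3 wells and 100% = ARNT alone without TACC3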
FGF22 binding: FGF22 (human) thermal shift binding. Q9HCT0. recombinant FGF22 thermal shift, SYPRO orange fluorescence; percent of sucrose octasulfate shift, DMSO zero. activity (Tm shift, normalised), % at 9.99 µM. hit rate 1.5% among 340,000;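 active = mean Tm shift, scaled 0 neutral to 100 positive control, at about 1.3% or above, every replicate too, limit read from the data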
Target sequence (Q9HCT0 whole entry, looked up): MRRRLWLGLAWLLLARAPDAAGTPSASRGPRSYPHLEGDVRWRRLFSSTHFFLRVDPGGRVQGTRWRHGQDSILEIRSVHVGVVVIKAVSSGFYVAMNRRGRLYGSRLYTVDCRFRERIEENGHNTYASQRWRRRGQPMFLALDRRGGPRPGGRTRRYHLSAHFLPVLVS
Starred values were filed as active, the others as inactive; / = not tested or not shown. Rows were chosen to be rich in hits. Some 2.1% of all compounds tested hit in one or more screens of this group.

SMILES	ERp5 block	AF4-AF9 inh	PDI inh	FN deposition inh	ARNT TACC3 PPI	FGF22 binding
CC(Sc1nnc2ccccn12)C(N)=O (stereo not given)	9.2	-3.6	0.7	-5.3	-3.4	43.2*
O=C(CN1C(=O)NC2NC(=O)NC21)N/N=C/c1ccccc1O (stereo not given)	2.8	-2.6	4.3	15.1	66.0*	0.3
O=C1NC(=O)C2(Br)Nc3ccc(Br)cc3C(=O)C2N1 (stereo not given)	0.3	-0.9	2.8	-1.9	12.5	1.4*
CO[C@@H]1CN(C)C(=O)c2cc(NC(=O)Nc3cc(F)ccc3F)ccc2OC[C@H](C)NC[C@H]1C	-1.4	2.0	/	-2.4	26.5	-0.6
Cc1nccn1-c1ccc(C(F)(F)F)cc1[N+](=O)[O-]	-4.5	-1.6	0.7	-6.0	3.9	43.0*
Cc1ccc(NC(=S)N2CCOCC2)cc1	-1.7	-0.9	3.0	5.0	-6.4	0.1
O=C(CNC(=O)c1ccccc1F)NCCOc1ccccc1Cl	1.7	-0.2	2.2	2.0	-9.7	43.0*
O=C(O)C[C@@H]1C[C@@H]2c3cc(NC(=O)C4CCC4)ccc3O[C@@H]2[C@H](CO)O1	0.9	-4.0	/	/	/	/
CS(=O)(=O)N(CC(=O)Nc1ccc(S(=O)(=O)N2CCCC2)cc1)c1ccccc1	12.7	0.9	-1.7	2.8	6.5	42.9*
CCCC(=O)Nc1ccc(Cl)c(NC(=S)NC(=O)c2ccco2)c1	1.5	3.0	6.7	-0.4	-8.4	1.5*
Cc1noc(C)c1C(=O)OCC(=O)NCCc1ccc(Cl)cc1	/	/	35.4*	-4.8	-6.7	/
COc1ccc(CN2CCN(C(=O)c3ccccc3C(=O)c3ccccc3)CC2)cc1F	6.8	1.1	-8.5	2.4	/	44.0*
COC(=O)C(=C/C=C/c1cccnc1)C(=O)OC	1.6	-11.0	-3.7	-2.1	-12.0	43.3*
COc1ccc(S(=O)(=O)N(C)C[C@@H]2OCCCC[C@H](C)Oc3ccc(NC(=O)C4CCCCC4)cc3C(=O)N([C@H](C)CO)C[C@H]2C)cc1	-0.4	-1.2	/	5.3	-3.3	-0.7
CC(=O)N1CC(=O)N2[C@H](C1)[C@H](c1ccc(-c3ccc(C)cc3)cc1)[C@@H]2CO	0.8	-1.1	/	/	/	0.5
CN1C(=O)c2cc(NC(=O)C3CCCCC3)ccc2OC[C@@H]2O[C@@H](CC(=O)NC3CCCC3)CC[C@H]21	31.0*	-2.2	/	-10.8	-3.9	0.1
CN(Cc1ccccc1)C(=O)CCN1C(=O)c2cccc([N+](=O)[O-])c2C1=O	4.6	-4.4	-33.8	-5.6	/	43.5*
Oc1cccc(Nc2nc(-c3ccccc3Cl)nc3ccccc23)c1	-3.7	-0.1	-3.6	-9.7	-4.9	1.6*
O=C(N[C@H]1CC[C@@H](CC(=O)N2CCc3ccccc3C2)O[C@H]1CO)C1CCC1	-0.1	-19.6	/	/	-31.0	0.0
COc1ccc(-c2cnc3c(c2)C(=O)N([C@@H](C)CO)C[C@@H](C)[C@H](CN(C)Cc2cccnc2)O3)cc1	-1.8	-4.8	/	-2.1	-4.1	0.3
CC(C)c1nc2ccc(NC(=O)C3CCCCC3)cc2[nH]1	/	/	13.0	/	-5.8	/
Cc1ccc2nc(C(=O)N3CCc4c([nH]c5ccccc45)C3c3ccccn3)cn2c1 (stereo not given)	4.1	9.7	-2.6	-5.5	-1.4	43.0*
O=C(c1cccs1)N1CCN=C1SCc1ccccc1F	1.0	-2.5	1.9	-1.4	-4.6	43.2*
COc1ccc(CSc2nc(C)cc(C)c2C#N)cc1	1.2	25.2*	-7.0	-4.5	-1.3	0.3
C[C@H]1CCCCO[C@H](CN(C)C(=O)CCC(F)(F)F)[C@@H](C)CN([C@@H](C)CO)C(=O)c2cc(NS(=O)(=O)c3ccc(Cl)cc3)ccc2O1	8.9	-0.2	/	-3.4	-2.2	-0.5
Cc1ccc(S(=O)(=O)N2C[C@]3(O)C[C@@H]4C(=O)N(c5ccccc5)C(=O)[C@@H]4C[C@]3(OC(=O)Nc3c(C)noc3C)C2)cc1	0.9	-2.8	-2.3	5.1	/	-0.2
